According to publication PMC7383777 (Pediatric Diabetes, 2020):
Read-outs that look alike come from different tables or passages of the source.

Format: in vivo, human
Settings: for Glucose intervention needed, subjects: between 2 and 6 hours postdose
How it was run: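 Randomized crossover: single s.c. pen dose of test or comparator insulin (100 U/mL) at two visits 3–22 days apart. Subjects were hospitalised 12 h and fasted to 6 h. AEs were treatment-emergent if onset was ≤7 days postdose. Hypoglycaemia followed ADA/ISPAD definitions, confirmed by meter PG <56 mg/dL and counted up to the next insulin or 16 h. Glucose was given below 56 mg/dL or at investigator discretion.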

[1] = across the three age groups, 0.2 U/kg s.c. single dose

## insulin aspart [IAsp]
[1]
  Safety and tolerability: safe and well tolerated
  Serious AEs: No serious AEs were observed
  Severe hypoglycemic episodes: No severe hypoglycemic episodes were reported
adults, N = 15, 0.2 U/kg s.c. single dose
  Confirmed hypoglycemic episodes (PG below 56 mg/dL), number: three
adults
  Glucose intervention needed, subjects: three
All age groups
  Glucose intervention needed, subjects: seven
children
  Glucose intervention needed, subjects: three
